From paper PMC7747014 (Journal of medicinal chemistry, 2015)
Structures can show the parent of a compound that is named as a salt. Where two headings read alike, the source gives them in different places. One block for each molecule: values may come before it.

Legend:
Human recombinant Top1 [1] = biological target: T1, Human recombinant Top1 (Homo sapiens, UniProt P11387); details: graded relative to 1 μM camptothecin; cited from earlier work
T1 sequence (P11387 1-765): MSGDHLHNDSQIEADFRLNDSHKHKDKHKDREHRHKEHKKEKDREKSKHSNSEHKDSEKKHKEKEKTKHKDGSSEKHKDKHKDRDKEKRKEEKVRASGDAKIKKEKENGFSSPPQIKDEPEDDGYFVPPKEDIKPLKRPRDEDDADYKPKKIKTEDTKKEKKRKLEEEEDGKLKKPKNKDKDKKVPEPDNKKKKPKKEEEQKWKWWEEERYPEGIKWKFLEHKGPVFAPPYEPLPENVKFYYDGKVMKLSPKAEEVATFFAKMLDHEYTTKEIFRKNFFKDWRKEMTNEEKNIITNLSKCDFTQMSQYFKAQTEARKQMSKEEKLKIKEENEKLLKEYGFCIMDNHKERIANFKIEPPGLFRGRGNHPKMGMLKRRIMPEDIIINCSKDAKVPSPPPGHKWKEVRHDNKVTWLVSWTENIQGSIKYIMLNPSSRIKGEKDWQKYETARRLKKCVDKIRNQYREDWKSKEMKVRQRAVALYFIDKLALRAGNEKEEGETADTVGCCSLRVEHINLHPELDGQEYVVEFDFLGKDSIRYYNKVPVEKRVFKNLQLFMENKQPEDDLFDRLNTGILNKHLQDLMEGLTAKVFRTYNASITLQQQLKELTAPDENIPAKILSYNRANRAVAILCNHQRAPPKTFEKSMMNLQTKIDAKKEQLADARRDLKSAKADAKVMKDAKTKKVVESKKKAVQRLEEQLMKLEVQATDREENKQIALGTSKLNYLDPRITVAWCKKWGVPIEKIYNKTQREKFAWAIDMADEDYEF

prostate DU-145 = details: read-out: cytotoxicity (GI50 in μM) prostate DU-145; cited from earlier work
ovarian OVACAR-3 = details: read-out: cytotoxicity (GI50 in μM) ovarian OVACAR-3; cited from earlier work
melanoma UACC-62 = details: read-out: cytotoxicity (GI50 in μM) melanoma UACC-62; cited from earlier work
lung HOP-62 = details: read-out: cytotoxicity (GI50 in μM) lung HOP-62; cited from earlier work
colon HCT-116 = details: read-out: cytotoxicity (GI50 in μM) colon HCT-116; cited from earlier work
renal SN12C = details: read-out: cytotoxicity (GI50 in μM) renal SN12C; cited from earlier work
CNS SF-539 = details: read-out: cytotoxicity (GI50 in μM) CNS SF-539; cited from earlier work
[2] = system: 60 common human cancer cell lines (NCI-60); details: cited from earlier work
breast MCF7 = details: read-out: cytotoxicity (GI50 in μM) breast MCF7; cited from earlier work
[3] = system: 60 common human cancer cell lines (NCI-60); test: NCI-60 five-dose screen, mean-graph midpoint; type: cell-based
Outline: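 NCI-DTP screen across 60 human cancer cell lines. One-dose prescreen at 10 μM; compounds passing the cutoff went to five concentrations, 100 μM to 10 nM. GI50 per cell line interpolated from five-dose data.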

recombinant TDP1 = recombinant TDP1 (Homo sapiens, UniProt Q9NUW8); test: Gel-based assay measuring the inhibition of recombinant TDP1; type: biochemical; details: for IC50: read-out: TDP1 inhibition, semiquantitative IC50 scale
recombinant TDP1, sequence (Q9NUW8 whole entry): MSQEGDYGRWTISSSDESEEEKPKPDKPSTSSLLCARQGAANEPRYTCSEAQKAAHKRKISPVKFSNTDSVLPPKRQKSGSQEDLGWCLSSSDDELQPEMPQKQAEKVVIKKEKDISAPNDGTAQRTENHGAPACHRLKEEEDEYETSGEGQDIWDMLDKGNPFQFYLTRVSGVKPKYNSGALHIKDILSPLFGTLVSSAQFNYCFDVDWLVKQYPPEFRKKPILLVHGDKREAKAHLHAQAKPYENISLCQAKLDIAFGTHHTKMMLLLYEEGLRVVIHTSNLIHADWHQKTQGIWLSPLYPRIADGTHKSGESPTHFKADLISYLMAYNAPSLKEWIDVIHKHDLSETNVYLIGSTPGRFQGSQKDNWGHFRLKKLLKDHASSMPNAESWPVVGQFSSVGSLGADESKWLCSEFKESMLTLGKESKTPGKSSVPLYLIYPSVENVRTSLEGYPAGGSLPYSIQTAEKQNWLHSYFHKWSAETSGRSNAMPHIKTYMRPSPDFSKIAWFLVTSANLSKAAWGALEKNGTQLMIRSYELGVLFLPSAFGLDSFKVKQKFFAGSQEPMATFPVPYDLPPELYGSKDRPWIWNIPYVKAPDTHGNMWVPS

Human recombinant Top1 [4] = biological target: T1, Human recombinant Top1; test: Top1-mediated DNA cleavage assay; type: biochemical; details: graded relative to 1 μM camptothecin
[5] = read-out: MGM values, range over the named compounds
[6] = read-out: MGM values, range over the named series
[7] = Homo sapiens, 60 cell, read-out: MGM

SMILES: COc1cccc2c1-c1c(c3ccc([N+](=O)[O-])cc3c(=O)n1CCCN)C2=O [Compound 4]
- Top1 cleavage (Human recombinant Top1 [1]): ++++
- GI50 (prostate DU-145): 1.1 µM
- GI50 (ovarian OVACAR-3): 2.3 µM
- GI50 (melanoma UACC-62): 2.3 µM
- GI50 (lung HOP-62): 1.1 µM

SMILES: COc1ccc2c(c1)C(=O)c1c-2n(CCCN)c(=O)c2cc([N+](=O)[O-])ccc12 [Compound 5]
- Top1 cleavage (Human recombinant Top1 [1]): +++++
- GI50 (colon HCT-116): < 0.01 µM
- GI50 (renal SN12C): < 0.01 µM
- GI50 (melanoma UACC-62): < 0.01 µM
- GI50 (CNS SF-539): < 0.01 µM
- GI50 (lung HOP-62): < 0.01 µM

SMILES: COc1cc2c(cc1O)-c1c(c3cc(OC)c(OC)cc3c(=O)n1CCCn1ccnc1)C2=O [Compound 9]
- Top1 cleavage (Human recombinant Top1 [1]): ++(+)
- GI50 (colon HCT-116): > 100 µM
- GI50 (prostate DU-145): > 100 µM
- GI50 ([2]; read-out: MGM, average GI50 across 60 cell lines): 42 ± 7 µM
- GI50 (breast MCF7): 0.05 µM
- GI50 (ovarian OVACAR-3): > 100 µM
- GI50 (melanoma UACC-62): 0.33 µM
- GI50 (lung HOP-62): > 100 µM

SMILES: COc1cc2c(cc1O)C(=O)c1c-2n(CCCN2CCOCC2)c(=O)c2cc(OC)c(OC)cc12 [Compound 10]
- Top1 cleavage (Human recombinant Top1 [1]): +++++
- GI50 (colon HCT-116): 0.03 µM
- GI50 (prostate DU-145): 0.02 µM
- GI50 (renal SN12C): 0.02 µM
- GI50 [2, 5]: 0.055 to 0.087 µM
- GI50 (breast MCF7): 0.02 µM
- GI50 (ovarian OVACAR-3): 0.03 µM
- GI50 (melanoma UACC-62): 0.02 µM
- GI50 (CNS SF-539): 0.02 µM
- GI50 (lung HOP-62): 0.02 µM

SMILES: COc1cc2c(cc1O)C(=O)c1c-2n(CCCn2ccnc2)c(=O)c2cc(OC)c(OC)cc12 [Compound 11]
- GI50 (colon HCT-116): < 0.01 µM
- GI50 (prostate DU-145): < 0.01 µM
- GI50 (renal SN12C): < 0.01 µM
- GI50 [2, 5]: 0.055 to 0.087 µM
- GI50 (breast MCF7): < 0.01 µM
- GI50 (ovarian OVACAR-3): 0.02 µM
- GI50 (melanoma UACC-62): < 0.01 µM
- GI50 (CNS SF-539): < 0.01 µM
- GI50 (lung HOP-62): < 0.01 µM

SMILES: COc1cc2c(cc1O)C(=O)c1c-2n(CCCN2CCOCC2)c(=O)c2cc([N+](=O)[O-])ccc12 [Compound 21, 9-Hydroxy-8-methoxy-6-(3-morpholinopropyl)-3-nitro-5H-indeno[1,2-c]isoquinoline-5,11(6H)-dione Hydrobromide]
- GI50 [3, 6]: 0.016 to 0.021 µM

SMILES: COc1cc2c(cc1O)C(=O)c1c-2n(CCCn2ccnc2)c(=O)c2cc([N+](=O)[O-])ccc12 [Compound 23, 6-(3-(1H-Imidazol-1-yl)propyl)-9-hydroxy-8-methoxy-3-nitro-5H-indeno[1,2-c]isoquinoline-5,11(6H)-dione Hydrobromide]
- GI50 [3, 6]: 0.016 to 0.021 µM

SMILES: COc1cc2c(cc1O)-c1c(c3ccc([N+](=O)[O-])cc3c(=O)n1CCCN1CCOCC1)C2=O [Compound 32, 8-Hydroxy-9-methoxy-6-(3-morpholinopropyl)-3-nitro-5H-indeno[1,2-c]isoquinoline-5,11(6H)-dione Hydrobromide]
- GI50 [3, 7]: 0.2 µM

SMILES: O=C1c2c(O)cccc2-c2c1c1ccc([N+](=O)[O-])cc1c(=O)n2CCCN1CCOCC1 [Compound 56, 10-(Hydroxy)-6-(3-morpholinopropyl)-3-nitro-5H-indeno[1,2-c]-isoquinoline-5,11(6H)-dione]
- GI50 [3, 7]: 3.5 µM
- GI50 [3, 6]: 0.234 to 3.55 µM

SMILES: O=C1c2ccc(O)cc2-c2c1c1ccc([N+](=O)[O-])cc1c(=O)n2CCCn1ccnc1 [Compound 59, 6-(3-(1H-Imidazol-1-yl)propyl)-8-hydroxy-3-nitro-5H-indeno[1,2-c]isoquinoline-5,11(6H)-dione Hydrobromide]
- GI50 [3, 6]: 0.056 to 0.407 µM

SMILES: O=C1c2c(O)cccc2-c2c1c1ccc([N+](=O)[O-])cc1c(=O)n2CCCn1ccnc1 [Compound 60, 6-(3-(1H-Imidazol-1-yl)propyl)-10-hydroxy-3-nitro-5H-indeno-[1,2-c]isoquinoline-5,11(6H)-dione Hydrobromide]
- GI50 [3, 6]: 0.234 to 3.55 µM

SMILES: O=C1c2ccccc2-c2c1c1ccccc1c(=O)n2CCCNCCCNCCCn1c2c(c3ccccc3c1=O)C(=O)c1ccccc1-2 [Compound 72]
- IC50 (recombinant TDP1): 1 to 12 µM

More lines, main results first:

- TDP1 inhibitory activity (in words) (recombinant TDP1): TDP1 inhibitors
- IC50 (recombinant TDP1): 12 to 37 µM
SMILES: Br.COc1cc2c(cc1O)C(=O)c1c-2n(CCCN)c(=O)c2cc([N+](=O)[O-])ccc12 [Compound 25, 6-(3-Aminopropyl)-9-hydroxy-8-methoxy-3-nitro-5H-indeno[1,2-c]isoquinoline-5,11(6H)-dione Hydrobromide]
- GI50 [3, 6]: 0.016 to 0.021 µM

- IC50 (recombinant TDP1): 12 to 37 µM
- Top1 cleavage (Human recombinant Top1 [4]): ++(+)
SMILES: Br.COc1cc2c(cc1O)-c1c(c3ccc([N+](=O)[O-])cc3c(=O)n1CCCn1ccnc1)C2=O [Compound 34, 6-(3-(1H-Imidazol-1-yl)propyl)-8-hydroxy-9-methoxy-3-nitro-5H-indeno[1,2-c]isoquinoline-5,11(6H)-dione Hydrobromide]
- GI50 [3, 7]: 0.74 µM

- TDP1 inhibitory activity (in words) (recombinant TDP1): TDP1 inhibitors
- IC50 (recombinant TDP1): 12 to 37 µM
SMILES: Br.COc1cc2c(cc1O)-c1c(c3ccc([N+](=O)[O-])cc3c(=O)n1CCCN)C2=O [Compound 36, 6-(3-Aminopropyl)-8-hydroxy-9-methoxy-3-nitro-5H-indeno[1,2-c]isoquinoline-5,11(6H)-dione Hydrobromide]

- Top1 cleavage (Human recombinant Top1 [4]): ++ (50–75% activity)
SMILES: O=C1c2cccc(O)c2-c2c1c1ccc([N+](=O)[O-])cc1c(=O)n2CCCN1CCOCC1 [Compound 43, 7-Hydroxy-6-(3-morpholinopropyl)-3-nitro-5H-indeno[1,2-c]-isoquinoline-5,11(6H)-dione]

- Top1 cleavage (Human recombinant Top1 [4]): +++ (75–95% activity)
SMILES: O=C1c2cccc(O)c2-c2c1c1ccc([N+](=O)[O-])cc1c(=O)n2CCCn1ccnc1 [Compound 44, 6-(3-(1H-Imidazol-1-yl)propyl)-7-hydroxy-3-nitro-5H-indeno[1,2-c]isoquinoline-5,11(6H)-dione]

- TDP1 inhibitory activity (in words) (recombinant TDP1): TDP1 inhibitors
- IC50 (recombinant TDP1): 12 to 37 µM
- Top1 cleavage (Human recombinant Top1 [4]): ++ (50–75% activity)
SMILES: Cl.NCCCn1c2c(c3ccc([N+](=O)[O-])cc3c1=O)C(=O)c1cccc(O)c1-2 [Compound 45, 6-(3-Aminopropyl)-7-hydroxy-3-nitro-5H-indeno[1,2-c]-isoquinoline-5,11(6H)-dione Hydrochloride]

- Top1 cleavage (Human recombinant Top1 [4]): ++++
SMILES: Br.O=C1c2ccc(O)cc2-c2c1c1ccc([N+](=O)[O-])cc1c(=O)n2CCCN1CCOCC1 [Compound 55, 8-(Hydroxy)-6-(3-morpholinopropyl)-3-nitro-5H-indeno[1,2-c]-isoquinoline-5,11(6H)-dione]
- GI50 [3, 6]: 0.056 to 0.407 µM

- TDP1 inhibitory activity (in words) (recombinant TDP1): TDP1 inhibitors
- IC50 (recombinant TDP1): 1 to 12 µM
SMILES: Br.NCCCn1c2c(c3ccc([N+](=O)[O-])cc3c1=O)C(=O)c1ccc(O)cc1-2 [Compound 63, 6-(3-Aminopropyl)-8-hydroxy-3-nitro-5H-indeno[1,2-c]-isoquinoline-5,11(6H)-dione Hydrobromide]
- GI50 [3, 7]: 0.41 ± 1 µM
- GI50 [3, 6]: 0.056 to 0.407 µM

- TDP1 inhibitory activity (in words) (recombinant TDP1): TDP1 inhibitors
- IC50 (recombinant TDP1): 12 to 37 µM
SMILES: Br.NCCCn1c2c(c3ccc([N+](=O)[O-])cc3c1=O)C(=O)c1c(O)cccc1-2 [Compound 64, 6-(3-Amino-propyl)-10-hydroxy-3-nitro-5H-indeno[1,2-c]isoquinoline-5,11(6H)-dione Hydrobromide]
- GI50 [3, 7]: 2 µM
- GI50 [3, 6]: 0.234 to 3.55 µM

- Top1 cleavage (Human recombinant Top1 [4]): +++++
SMILES: Br.O=C1c2cc(O)ccc2-c2c1c1ccc([N+](=O)[O-])cc1c(=O)n2CCCN1CCOCC1 [Compound 69, 9-Hydroxy-6-(3-morpholinopropyl)-3-nitro-5H-indeno[1,2-c]-isoquinoline-5,11(6H)-dione Hydrobromide]

- TDP1 inhibitory activity (in words) (recombinant TDP1): TDP1 inhibitors
- IC50 (recombinant TDP1): 37 to 111 µM
- Top1 cleavage (Human recombinant Top1 [4]): ++++
SMILES: Br.NCCCn1c2c(c3ccc([N+](=O)[O-])cc3c1=O)C(=O)c1cc(O)ccc1-2 [Compound 71, 6-(3-Aminopropyl)-9-hydroxy-3-nitro-5H-indeno[1,2-c]-isoquinoline-5,11(6H)-dione Hydrobromide]
- GI50 [3, 7]: 0.12 µM
